# An excerpt weighted towards active compounds, which were near 2.3% of everything screened.
# Tn6 DDE FP: DD(E)-Tn6 binding inhibition, primary FP screen. Fibrin DD(E) TRITC-Tn6 fluorescence polarization displacement. 370,000 tested, 0.21% active. P02675. inhibition, % at 8.3 µM. AID 720509;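 active means inhibition above a per-campaign cutoff: mean of compounds within control limits plus 3 SD, cut at about 15% in these data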;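 further: 0% = median of all compound wells on the plate and 100% = blocking peptide control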
# ADAM10 inh: inhibitors of human ADAM10; O14672; recombinant ADAM10, EDANS/DABCYL FRET peptide cleavage, 3 h; inhibition, % at 7 µM; 370,000 tested, 0.62% active; AID 720582;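 active means inhibition above a per-campaign cutoff equal to the mean of compounds falling between control-based bounds plus 3 SD, cut at about 20% in these data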;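 further: 0% = DMSO wells while the 100% control is not disclosed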
# Target sequence (O14672 214-748 limits assumed): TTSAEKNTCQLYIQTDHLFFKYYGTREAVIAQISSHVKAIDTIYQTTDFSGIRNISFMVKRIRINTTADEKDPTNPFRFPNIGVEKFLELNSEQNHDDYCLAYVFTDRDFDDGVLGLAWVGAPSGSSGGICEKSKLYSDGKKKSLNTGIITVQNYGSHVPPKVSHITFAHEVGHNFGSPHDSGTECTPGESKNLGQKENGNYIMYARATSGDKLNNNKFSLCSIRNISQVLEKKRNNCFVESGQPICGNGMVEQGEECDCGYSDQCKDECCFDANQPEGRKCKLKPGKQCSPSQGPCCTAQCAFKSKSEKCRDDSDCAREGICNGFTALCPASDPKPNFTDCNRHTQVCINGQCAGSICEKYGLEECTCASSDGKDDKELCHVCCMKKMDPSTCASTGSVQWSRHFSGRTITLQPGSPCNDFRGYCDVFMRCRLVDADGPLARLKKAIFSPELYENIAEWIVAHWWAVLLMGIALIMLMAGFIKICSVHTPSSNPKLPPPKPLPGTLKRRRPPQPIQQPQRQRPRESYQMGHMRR
# PLCb3 inh: PLC-beta3 (human) inhibition, primary screen; Q01970; Purified PLC-beta3, fluorogenic substrate, fluorescence; inhibition, % at 12.2 µM; 370,000 tested, 0.18% active; AID 720704; in the data active means inhibition above about 11%;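 further: 0% = median of compound wells on plate and 100% = full blocker control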
# Tn7 DDE FP: disrupts Tn7 cyclic peptide binding to fibrin D-Dimer-E complex; P02675; FP displacement of FITC-Tn7 peptide from fibrin DD(E); 0% = median of compound wells per plate; inhibition, % at 8.3 µM; 370,000 tested, 0.13% active;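 active means inhibition above the mean of compounds falling within the control limits plus 3 SD of them, cut at about 14% in these data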;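 further: 0% = plate median of compound wells and 100% = 10 µM Aha-Tn7 peptide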
#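 System: human fibrin DD(E); quantity: Fibrin-DD(E) at 2 µM final; also added: fluorescent Tn7 probe at 0.1 µM; compound dosing: single nominal test concentration of 8.3 µM per compound; schedule: 10 min preincubation, 3 h with tracer, room temperature; detection: fluorescence polarization of the labelled Tn7 tracer; repeats: one replicate per compound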
# PLCg1 inh: PLC-gamma1 (human) inhibition, primary screen. P19174. purified PLC-gamma1, fluorogenic substrate, fluorescence. inhibition, % at 12.2 µM. 370,000 tested, 0.84% active; in the data active means inhibition above about 9.5%
# ADAM17 inh: ADAM17 inhibition, QFRET primary screen. P78536. recombinant ADAM17, EDANS/DABCYL FRET peptide cleavage. inhibition, % at 6.95 µM. 370,000 tested, 0.83% active. AID 720648;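 active means inhibition above the mean of compounds lying between control limits plus 3 SD, set per campaign, cut at about 8.5% in these data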;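 further: 0% = DMSO-only wells as the low control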
# ADAM10 counter: inhibits human ADAM10 in ADAM17 exosite counter-screen | shares compounds with ADAM17 inh | 2,900 tested, 47% active | inhibition, % at 6.95 µM | recombinant ADAM10, EDANS/DABCYL FRET peptide cleavage, 3 h;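 active means mean inhibition over the triplicate runs exceeds the activity threshold set in the earlier primary screen, cut at about 20% in these data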;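 further: 0% = DMSO wells and 100% = marimastat wells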
# ADAM17 confirm: human ADAM17 inhibition, confirmation; AID 743257; 2,900 tested, 65% active; recombinant ADAM17, EDANS/DABCYL QFRET peptide cleavage; shares compounds with ADAM17 inh; inhibition, % at 6.95 µM;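 active means mean inhibition across replicates above the hit cutoff set in the primary screen, cut at about 8.5% in these data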;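 further: 0% = DMSO wells and 100% = marimastat wells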
# Active calls of the source: *; · = not tested or not shown.
SMILES,Tn6 DDE FP,ADAM10 inh,PLCb3 inh,Tn7 DDE FP,PLCg1 inh,ADAM17 inh,ADAM10 counter,ADAM17 confirm
CN1CCN(C(=O)CN(CCc2ccccc2)S(C)(=O)=O)CC1,3,-2,1,-1,0,-4,·,·
Cc1nc2sc(C(=O)NCc3nccs3)c(N)c2c(C)c1Cl,-4,-26,-159,-3,-117,-6,·,·
Cc1cccc(C(=O)N(CCc2ccccc2)Cc2ccccc2)c1[N+](=O)[O-],1,14,-11,6,0,8.8*,28*,13*
C[C@@H]1C(=O)N2N=Cc3ccccc3[C@H]2N2N=Cc3ccccc3[C@@H]12,4,-1,0,1,-4,-3,·,·
CCCNC(=O)Nc1ccc2c(c1)C(=O)N(C)[C@H]1CC[C@@H](CC(=O)OC)O[C@H]1CO2,5,-10,-1,5,-1,-7,·,·
Oc1c(C(c2ccccn2)N2CCC(Cc3ccccc3)CC2)cc(Cl)c2cccnc12 (centres undefined),4,12,-29,-4,-19,32*,23*,39*
Nc1nc(C(c2ccccc2)c2ccccc2)cs1,8,20,-4,-5,3,8.7*,6,4
CC1(C(=O)NS(=O)(=O)c2cccc(Cl)c2)CCN1C(=O)Cc1ccc(-c2ccccc2)cc1 (centres undefined),0,3,-5,0,-2,9.0*,8,6
CCCCCN1CC(O)=C(c2nc3ccccc3[nH]2)C1=N,5,11,5,5,2,10*,12,8
CN(C)S(=O)(=O)c1ccc(Cl)c(NC(=O)COC(=O)CCC2CCCCC2)c1,4,18,6,-1,5,12*,32*,17*
O=C(CC1Sc2ccccc2NC1=O)OCC(=O)N1CCc2ccccc21 (centres undefined),-4,-2,3,-4,5,9.2*,8,8
Clc1ccc(SCCOCCN2CCOCC2)cc1,-6,-10,-3,-2,1,-3,·,·
C/C(CC(=O)Nc1ccc(Br)cc1)=N\NC(=O)c1cccc(O)c1,2,5,1,9,0,10.0*,0,2
Cc1ccc(OCC(C)CN2CCC(C(O)(c3ccccc3)c3ccccc3)CC2)cc1 (centres undefined),0,-2,0,-4,4,0,·,·
O=C(CN1CCN(c2nc(-c3ccccc3)cs2)CC1)Nc1ccc(Cl)cc1,-2,10,0,-8,1,4,·,·
CC(C)CNc1cccc2c1S(=O)(=O)N(Cc1cn(Cc3cccc(C(F)(F)F)c3)nn1)Cc1ccccc1O2,5,-15,-18,-4,-31,-2,·,·
O=C(NC1CCCCN(Cc2cccc(Cl)c2)C1=O)c1ccc(COc2ccccc2)cc1 (centres undefined),-2,13,2,3,2,10*,15,11*
CC(C)=CCc1c2c(c3occ(-c4ccc(O)c(O)c4)c(=O)c3c1O)C=CC(C)(C)O2,-7,7,6,0,8,11*,13,8
Cc1ccc(-c2c(NC(=O)c3ccc(F)cc3)nc3ncccn23)cc1,-5,-301,-357,5,-279,-89,·,·
COc1ccc(/C=C2\CC3(OC(=O)c4ccco4)CCCN2C3)cc1 (centres undefined),-4,-11,-7,-3,-4,0,·,·
CCCCC(=O)Nc1cccc(-c2csc(-c3ccccc3)n2)c1,-4,17,-3,-13,-2,8.9*,22*,17*
O=[N+]([O-])c1ccc(N/N=C/c2c[nH]c3ccccc23)cc1,-20,17,-36,1,-25,9.6*,17,8
CCOC(=O)N1CCN(C(=O)C[C@H]2C[C@@]3(C(=O)OC)C(=C[C@H](COCc4ccccc4)O[C@@H]3C)N(Cc3ccc(Cl)cc3Cl)C2=O)CC1,-4,7,0,1,1,2,·,·
Cc1ccc(CN(CC(=O)N/N=C/c2ccccc2[N+](=O)[O-])S(=O)(=O)c2ccc(C)cc2)cc1,-5,13,2,0,5,9.1*,33*,14*
O=C(NCc1ccccc1)OCCN1C(=O)CCC12CCC(c1ccc(Cl)cc1)CC2 (centres undefined),-6,11,0,-1,1,3,·,·
SMILES,Tn6 DDE FP,ADAM10 inh,PLCb3 inh,Tn7 DDE FP,PLCg1 inh,ADAM17 inh,ADAM10 counter,ADAM17 confirm
CCOC(=O)C1(CC2CCCCO2)CCN(C(=O)Nc2cccc(SC)c2)CC1 (centres undefined),-3,2,4,1,7,9.2*,3,0
Nc1nc(-c2ccccc2)cs1,4,2,3,5,2,-5,·,·
CN(C)CC(=O)N[C@@H]1C[C@@H]2O[C@@H](CO)CC[C@@H]2O[C@@H]1CCc1ccc(-c2ccc(F)cc2)cc1,5,-1,0,3,-1,0,·,·
CC1CN(c2nc3ccccc3nc2SCC(=O)N2CCN(S(=O)(=O)c3ccccc3)CC2)CC(C)O1 (centres undefined),-1,0,-24,4,-22,3,·,·
Cc1ccc(S(=O)(=O)N2CCCC2C(=O)Nc2nc3c(s2)CCCC3)cc1 (centres undefined),3,-3,0,-1,0,-4,·,·
C[C@H]1[C@@H](NC(=O)c2ccc(Cl)cc2)CC[C@@]23CCCN2C(=O)CCC[C@@H]13,-2,-7,-1,3,-2,-4,·,·
O=C(COc1ccccc1Br)N1CCN(C(=O)c2cccs2)CC1,3,7,-4,-8,14*,8.8*,13,9.3*
Cc1cc(Cn2nnc(-c3ccc(Br)cc3)n2)cc(C)c1O,3,2,-2,-6,7,11*,13,7
CCOc1ccc(S(=O)(=O)Nc2ccc(F)cc2)c(C)c1C,-9,18,-2,4,1,9.5*,17,12*
CC1CN(S(=O)(=O)c2ccc(NC(=O)c3cc(-c4ccccc4O)n[nH]3)cc2)CC(C)O1 (centres undefined),-11,24*,3,-9,4,12*,18,14*
COc1ccc(CN[C@@H]2CC[C@@]34CCCN3C(=O)CCC[C@H]4C2)cc1,4,3,4,-6,5,1,·,·
